Compound activity as filed in PubChem BioAssay.
In the library only some 1.2% were active in any assay of this set; here they are far more common.
CAL PDZ FP-1 – blocks peptide binding to the human CAL PDZ domain; purified CAL PDZ, TMR-peptide fluorescence polarization, 1 h; inhibition, % at 24.9 µM; 0.92% of 300,000 active; AID 602252;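 active = mean inhibition of at least 30% with at least half of replicates also reaching 30%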;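 also: 0% = DMSO neutral control and 100% = excess unlabeled competitor peptide PRC23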
CAL PDZ FP-2 – blocks peptide binding to human CAL PDZ domain | 0.02% of 330,000 active | AID 504414 | Q9HD26 | purified CAL PDZ, TMR-peptide fluorescence polarization, 1 h | inhibition, % at 20 µM;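 active = highest replicate inhibition of at least 40%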;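 also: plate controls were DMSO neutral control wells for no effect and unlabeled competitor peptide control wells for full effect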
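Material: tagged CAL PDZ domain; buffer or medium: 25 mM sodium phosphate pH 7.4, 150 mM NaCl, TCEP, IgG, Thesit; compound dosing: single point, 20 µM; schedule: 1 h incubation at room temperature before polarization reading; measured by: FP readout, S and P plane fluorescence; read-out basis: percent inhibition from loss of millipolarization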
CaV13 ICDI inh – Disruptors of the CACNA1D IQ motif to Ca2+-dependent inactivation inhibitor domain association, primary screening, Förster resonance energy transfer in intact living …; 0.098% of 340,000 active; inhibition, % at 12.3 µM; HEK cells, CFP/YFP FRET ICDI-IQ, plate reader, 10 min; percent FRET-ratio fall versus neutral wells; AID 743397;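 active = mean replicate inhibition of at least 30% and at least 1% of replicates passing that level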;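 also: 0% = median of the neutral control wells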
ARNT-TACC3 inh – ARNT/TACC3 interaction disruption. inhibition, % at 9.99 µM. AlphaScreen His-ARNT PAS-B/GST-TACC3 binding, luminescence; TACC3 fragment carries E629A point mutation. 0.66% of 390,000 active. Q9Y6A5;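 active = mean inhibition of replicates at least 50% and at least half of replicates each reaching 50%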;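 also: 0% = complete ARNT plus TACC3 wells and 100% = ARNT alone without TACC3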
* marks the source's active call; other numbers are inactive results; · = no result shown; + = active, no number.

SMILES	CAL PDZ FP-1	CAL PDZ FP-2	CaV13 ICDI inh	ARNT-TACC3 inh
O=C(c1ccccn1)N1C[C@H]2[C@@H](c3ccccc31)[C@@H](CO)N2C(=O)CC1CC1	·	·	·	45*
C[C@H](CO)N1C[C@H](C)[C@H](CN(C)C(=O)Nc2ccccc2)OCCCC[C@H](C)Oc2ccc(NC(=O)c3ccncc3)cc2C1=O	·	·	·	3
CC1CC(=O)c2c(cc3c(-c4c(O)cc(O)c5c(O)c6c(cc45)OC(C)CC6=O)c(O)cc(O)c3c2O)O1 (stereo not drawn)	0	0	·	96*
Cc1noc(C)c1COc1ccc(C(=O)N2CCN(S(=O)(=O)c3ccc(Cl)cc3)CC2)cc1	39*	-1	-6	-6
COc1ccc(NC2=C(NCCO)C(=O)c3ccccc3C2=O)cc1	-5	-3	-3	60*
CC(=O)c1cccc(NC(=O)CCNC(=O)c2cccc(C)c2)c1	71*	-1	-3	0
O=C(CC1CC1)N1[C@H](CO)[C@@H]2c3ccccc3N(S(=O)(=O)c3ccccc3)C[C@@H]21	·	·	·	-6
O=C(C[N+]1(CC#Cc2ccccc2)CCOCC1)c1ccccc1	49*	-1	-7	0
COCCN(CCOC)S(=O)(=O)c1ccc(C(=O)Nc2nnc(COC)o2)cc1	1	-1	-2	32
CN(c1ccc(OCC(=O)N2CCC(C(N)=O)CC2)cc1)S(=O)(=O)c1cccs1	62*	0	-5	-22
CCOC(=O)C1(C)NC(c2cc(OC)c(OC)c(OC)c2)C2C(=O)N(CC)C(=O)C21 (stereo not drawn)	67*	-1	·	1
COc1ccc(S(=O)(=O)N(C)C[C@@H]2Oc3ccc(NC(=O)NC4CCCCC4)cc3CC(=O)N([C@@H](C)CO)C[C@@H]2C)cc1	·	·	·	3
Cc1[nH]c(=O)[nH]c(=O)c1/C=N/NC(=O)[C@@H](N)CC(C)C	1	0	-13	65*
C[C@H](CO)N1C[C@H](C)[C@H](CN(C)C(=O)Nc2ccc(C(F)(F)F)cc2)Oc2ccc(NC(=O)Nc3ccc4c(c3)OCO4)cc2C1=O	·	·	·	3
CCOC(=O)c1c(NC(=O)CN2CCC(C)CC2)sc(C)c1C	45*	11	2	-7
Cc1[nH]n(-c2ccccc2)c(=O)c1C(c1cccc([N+](=O)[O-])c1)c1c(C)[nH]n(-c2ccccc2)c1=O	0	-1	-5	·
C[C@H](CO)N1C[C@H](C)[C@@H](CN(C)C(=O)CN(C)C)Oc2cc(C3=CCCC3)ccc2S1(=O)=O	·	·	·	6
O=C(Sc1cccc2cccnc12)c1ccc(F)cc1	·	·	-8	·
C[C@H](CO)N1C[C@H](C)[C@@H](CN(C)Cc2ccc(C(=O)O)cc2)Oc2ccc(NS(C)(=O)=O)cc2CC1=O	·	·	·	8
O=C(Nc1nnc(-c2ccncc2)o1)C1CCCCC1	1	-2	-15	29
CCN(CC)C(=O)Oc1ccc(Cl)c2cccnc12	-3	-2	-12	-3
O=C(N[C@H]1CC[C@@H](CC(=O)N2CCOCC2)O[C@@H]1CO)c1ccc2c(c1)OCO2	·	·	·	-3
CCCCNC(=O)CSc1nc2ccc(N3CCOCC3)cc2c(=O)n1CCc1ccccc1	-2	-3	-4	-6
CCN1C(c2ccccc2)=C(c2ccccc2)S/C1=C/C=C1\SC(=S)N(C)C1=O	36*	-2	-6	0
CO[C@H]1CN(C)C(=O)c2cc(C#N)ccc2OCC[C@@H]2CC[C@H](OC)[C@@H](CN(C)C(=O)[C@H]1C)O2	·	·	·	-9
SMILES	CAL PDZ FP-1	CAL PDZ FP-2	CaV13 ICDI inh	ARNT-TACC3 inh
Nc1nc2ccc(C(=O)N3CCCCC3)cc2s1	-2	-3	-4	47*
Cc1cccc(C(=O)Nc2nnc(C3=COCCO3)o2)c1	-3	0	12	55*
O=[N+]([O-])c1cc(F)c2cccnc2c1O	1	1	-18	70*
Cc1cc(C)nc(CCNC(=O)CC2C(=O)NCCN2Cc2ccc(F)cc2Cl)n1 (stereo not drawn)	60*	0	-9	0
CC(=O)Nc1ccc(NC(=O)C(C)OC(=O)c2cc(S(=O)(=O)N3CCOCC3)ccc2Cl)cc1 (stereo not drawn)	-5	-3	-13	-12
O=C(NCC(c1ccco1)N1CCN(c2ccccc2)CC1)C(=O)NC1CCCC1 (stereo not drawn)	·	0	-4	3
Cc1cccn2c(=O)c3cc(C(=O)NCc4ccc(F)cc4)c(=N)n(CCCN4CCOCC4)c3nc12	-5	-5	116*	-1
CCNc1nc(NCC)nc(N(C)N)n1	-2	0	-3	70*
COc1ccc(C(=O)C2CCCN(C(=O)c3ccoc3C)C2)cc1F (stereo not drawn)	119*	·	-4	-5
C[C@@H]1CN([C@H](C)CO)S(=O)(=O)c2ccc(C#CC(C)(C)O)cc2O[C@H]1CN(C)CC1CC1	·	·	·	-6
Cc1ccc(S(=O)(=O)CCC(=O)OCC(=O)Nc2cccc(S(=O)(=O)N3CCCCC3)c2)cc1	·	·	58*	·
C/C(=N\NC(=O)CC#N)c1cc2ccc(O)cc2oc1=O	10	-1	+	21
Oc1ccc(/C=N/n2c(-c3ccco3)csc2=Nc2cccnc2)c(O)c1	-2	3	-11	64*
CC(=O)c1ccc(NC(=O)Cn2cnc(S(=O)(=O)N3CCCC3)c2)cc1	44*	-1	·	-3
CN1C(=O)c2cc(NC(=O)c3cccs3)ccc2OC[C@@H]2O[C@H](CC(=O)N3CCCCC3)CC[C@H]21	·	·	·	-8
Cc1c(CCC(=O)O)c(=O)oc2cc3occ(-c4ccc(Cl)cc4)c3cc12	-13	-7	-3	45*
CNC(=S)NNC(=O)c1ccccc1Cl	·	·	-19	·
COc1ccccc1C(=O)c1cc2ccc(O)cc2oc1=O	2	-3	144*	-22
C[C@@H]1CN([C@H](C)CO)S(=O)(=O)c2ccc(-c3ccccc3)cc2O[C@@H]1CN(C)C(=O)Cc1ccccc1	·	·	·	1
Cc1cccc(C(=O)NCc2nnc(SCC(=O)Nc3nnc(C)s3)n2C)c1	6	0	-7	-28
O=C(CN1CCN(Cc2ccccc2)CC1)NC(=O)NC1CCCCC1	-3	0	·	·
CN1CCN(C(=O)c2cc(Cl)cc(Cl)c2)CC1	64*	·	8	2
Cn1c(CN2CCCC2)nc2cc(NC(=O)COc3ccc(Cl)cc3)ccc21	-1	-3	-8	-4
O=C(CSc1nc2c(sc3ccccc32)c(=O)n1Cc1ccccc1)NCC1CCCO1 (stereo not drawn)	4	89*	-5	1
COc1ccc(NC(=O)C2CCC(CNS(=O)(=O)c3cccs3)CC2)cc1 (stereo not drawn)	-1	-1	31*	0
SMILES	CAL PDZ FP-1	CAL PDZ FP-2	CaV13 ICDI inh	ARNT-TACC3 inh
Cc1cc(/C=C(\C#N)C(=O)O)c(C)n1-c1ccc(Br)cc1	+	-2	-7	5
O=C(COc1ccc(Cl)cc1)Nc1cc(NC(=O)COc2ccc(Cl)cc2)cc(C(=O)O)c1	86*	·	-20	-8
CCOc1ccc(C(=O)NC2CC3CCCC(C2)N3Cc2ccccc2)cc1 (stereo not drawn)	-2	50*	-2	-3
C[C@H]1CN([C@@H](C)CO)C(=O)Cc2cc(NS(=O)(=O)c3cn(C)cn3)ccc2O[C@@H]1CN(C)Cc1ccncc1	·	·	·	-3
O=c1cc(CSc2ccc(Cl)cc2)nc(-c2ccccc2)[nH]1	-4	0	5	1
Cc1ccc(S(=O)(=O)N[C@H]2C=C[C@@H](CC(=O)N3CCC(Cc4ccccc4)CC3)O[C@H]2CO)cc1	·	·	·	-8
